From ChEMBL document CHEMBL1212914, “A novel water-soluble gossypol derivative increases chemotherapeutic sensitivity and promotes growth inhibition in colon cancer” (J Med Chem, 2010)

Experiments:
A549 = test: Cytotoxicity against human A549 cells after 72 hrs by MTT assay; assay type: functional, cell-based; settings: A549, 72 h
Outline: (§1)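 Compounds dissolved in DMSO; cells seeded at 5 × 10^3 per well and treated after adherence with a range of concentrations for 72 h, with DMSO as negative control. MTT was added for 4 h at 37 °C in the dark, formazan dissolved in DMSO, and absorbance read. IC50 (μM) was calculated as the mean of three independent experiments.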

MDA-MB-435 = test: Cytotoxicity against human MDA-MB-435 cells after 72 hrs by MTT assay; assay type: functional, cell-based; settings: Homo sapiens, MDA-MB-435, 72 h; outline: as §1
MCF7 = test: Cytotoxicity against human MCF7 cells after 72 hrs by MTT assay; assay type: functional, cell-based; settings: Homo sapiens, MCF7, 72 h; outline: as §1
HCT-116 = test: Cytotoxicity against human HCT116 cells after 72 hrs by MTT assay; assay type: functional, cell-based; settings: Homo sapiens, HCT-116, 72 h; outline: as §1
B16-F10 = test: Cytotoxicity against mouse B16F10 cells after 72 hrs by MTT assay; assay type: functional, cell-based; settings: Mus musculus, B16-F10, 72 h; outline: as §1
PC-3 = test: Cytotoxicity against human PC3 cells after 72 hrs by MTT assay; assay type: functional, cell-based; settings: Homo sapiens, PC-3, 72 h; outline: as §1
4T1 = test: Cytotoxicity against mouse 4T1 cells after 72 hrs by MTT assay; assay type: functional, cell-based; settings: Mus musculus, 4T1, 72 h; outline: as §1
CT26 = test: Cytotoxicity against mouse CT26 cells after 72 hrs by MTT assay; assay type: functional, cell-based; settings: Mus musculus, CT26, 72 h; outline: as §1
MCF-7 (Homo sapiens) = test: Cytotoxicity against human MCF-7 cells after 72 hrs by MTT assay; settings: MCF-7, 72 h
SW-620 = test: Cytotoxicity against human SW620 cells after 72 hrs by MTT assay; assay type: functional, cell-based; settings: Homo sapiens, SW-620, 72 h; outline: as §1

| SMILES | IC50 (A549) [µM] | IC50 (MDA-MB-435) [µM] | IC50 (MCF7) [µM] | IC50 (HCT-116) [µM] | IC50 (B16-F10) [µM] | IC50 (PC-3) [µM] | IC50 (4T1) [µM] | IC50 (CT26) [µM] | IC50 (MCF-7 (Homo sapiens)) [µM] | IC50 (SW-620) [µM] |
| --- | --- | --- | --- | --- | --- | --- | --- | --- | --- | --- |
| Cc1cc2c(C(C)C)c(O)c(O)c(/C=N/C3C(=O)N4[C@@H]3SC(C)(C)[C@@H]4C(=O)O)c2c(O)c1-c1c(C)cc2c(C(C)C)c(O)c(O)c(/C=N/C3C(=O)N4[C@@H]3SC(C)(C)[C@@H]4C(=O)O)c2c1O (single isomer, unassigned) | > 40 | > 40 | > 40 | > 40 | > 40 | > 40 | > 40 | > 40 | > 40 | – |
| CC/C(C)=C(\NCc1c(O)c(O)c(C(C)C)c2cc(C)c(-c3c(C)cc4c(C(C)C)c(O)c(O)c(CN/C(C(=O)O)=C(/C)CC)c4c3O)c(O)c12)C(=O)O | 13.2 | > 40 | 25.8 | 23.4 | 20.1 | > 40 | > 40 | 11.9 | – | 11.8 |
| CO[C@@H](c1ccc([N+](=O)[O-])cc1)[C@H](CO)/N=C/c1c(O)c(O)c(C(C)C)c2cc(C)c(-c3c(C)cc4c(C(C)C)c(O)c(O)c(/C=N/[C@@H](CO)[C@@H](OC)c5ccc([N+](=O)[O-])cc5)c4c3O)c(O)c12 | > 40 | > 40 | > 40 | 17.7 | > 40 | > 40 | > 40 | > 40 | > 40 | – |
| CCC(C)[C@H](/N=C/c1c(O)c(O)c(C(C)C)c2cc(C)c(-c3c(C)cc4c(C(C)C)c(O)c(O)c(/C=N/[C@H](C(=O)O)C(C)CC)c4c3O)c(O)c12)C(=O)O (stereo partly specified) | 14.8 | > 40 | 28.5 | 34.9 | 19.9 | > 40 | > 40 | 18.4 | – | 22.6 |
